Laboratory results from ChEMBL document CHEMBL1124681, “Studies on hindered phenols and analogues. 1. Hypolipidemic and hypoglycemic agents with ability to inhibit lipid peroxidation” (J Med Chem, 1989).
Converted amounts (≈) assume the structure as drawn.

Tests used:
Rattus norvegicus [1] = species on record: Rattus norvegicus; assay: In vitro inhibitory activity against rat microsomal lipid peroxidation (m-LPO); type: functional
How it was run: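 Lipid peroxidation used rat liver microsomes driven by ferrous sulfate/cysteine, per the Malvy et al. approach. IC50 is given in µg/mL.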

Mus musculus [2] = assay: In vivo activity against serum lipid peroxidation level (s-LPO) by using Alloxan-induced hyperlipoperoxidemia method in BALB/c mice after peroral administration at 100 mg/kg dose; type: functional; conditions: route oral
How it was run: (§1)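 Male BALB/c mice, 8 weeks old, were fasted 18 h and then given alloxan 75 mg/kg iv. Compound was dosed orally 30 min before and 24 and 30 h after alloxan. Cervical blood was taken at 48 h, diluted in saline and centrifuged. Serum LPO was measured by TBA method; cholesterol and TG by enzymatic kits. Values are % decrease versus alloxan controls without compound.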

Rattus norvegicus [3] = species on record: Rattus norvegicus; assay: Inhibitory activity on peroxidation by a relative peroxide value(POV) to vitamin E by using ethyl linoleate; type: functional
How it was run: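 Peroxide formed was titrated with 0.01 N Na2S2O3 after adding water. The peroxide value was expressed relative to vitamin E.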

Rattus norvegicus [4] = species on record: Rattus norvegicus; assay: liver weight in Wistar-Imamichi rats at 0.2% in the diet for 7 days in 6 rats; conditions: dose 0.2% in diet
Rattus norvegicus [5] = assay: Hypotriglyceridemic activity of Wistar-Imamichi rats in 6 animals at 300 mg/kg dose
Mus musculus [6] = assay: Hypoglycemic activity at dose 50 mg/Kg in KK-mice after peroral administration; type: functional
How it was run: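 Male KK-mice, a genetically diabetic NIDDM model, were housed singly from 8 weeks of age and used at about 4-5 months once body weight exceeded 40 g. Compound was suspended in 0.5% carboxymethylcellulose saline and dosed orally 18 h before tail-vein blood sampling into heparinized tubes. Plasma glucose was measured with a glucose analyzer. Values are % decrease versus vehicle-dosed controls run simultaneously.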

Mus musculus [7] = assay: In vivo activity against triglycerides (TG) by using Alloxan-induced hyperlipoperoxidemia method in BALB/c mice after peroral administration at 100 mg/Kg dose; type: functional; how it was run: as §1
Mus musculus [8] = assay: In vivo activity against hypocholesterol (CHOL) by using Alloxan-induced hyperlipoperoxidemia method in BALB/c mice after peroral administration at 100 mg/Kg dose; type: functional; how it was run: as §1
Mus musculus [9] = assay: In vivo activity against serum lipid peroxidation level (s-LPO) by using Alloxan-induced hyperlipoperoxidemia method in BALB/c mice after peroral administration at 100 mg/Kg dose; type: functional; how it was run: as §1

Q: Which IC50 (Rattus norvegicus [1]) does the source give for `COc1c(OC(C)=O)c(C)c2c(c1OC)OC(C)(CCOc1ccc(CC3SC(N)=NC3=O)cc1)CC2` (stereo not drawn) here?
A: 0.3 µg/mL (≈ 0.568 µM)

Q: For `CC(=O)Oc1cc2c(cc1C(C)(C)C)OC(C)(CCOc1ccc(CC3SC(N)=NC3=O)cc1)CC2` (stereo not drawn), which IC50 (Rattus norvegicus [1]) is on record?
A: 0.1 µg/mL (≈ 0.196 µM)

Q: `Cc1cc(OCCCC(C)(C)CO)c(C)c(C)c1O` was tested. Which Decrease (Mus musculus [2]) did it give?
A: 27.4%

Q: What about the IC50 (Rattus norvegicus [1]) of the same compound?
A: 0.1 µg/mL (≈ 0.375 µM)

Q: And the Relative peroxidation (Rattus norvegicus [3])?
A: 0.42

Q: And the Increase (Rattus norvegicus [4])?
A: 23.9%

Q: What about the Decrease (Rattus norvegicus [5]) of the same compound?
A: 57.3%

Q: With `CC(=O)Oc1c(C)c(C)c2c(c1C)CCC(C)(COc1ccc(CC3SC(=O)NC3=O)cc1)O2` (stereo not drawn) as the compound, how does the Decrease (Mus musculus [6]) read?
A: 2.6%

Q: And the Decrease (Mus musculus [7])?
A: -4%

Q: And the Decrease (Mus musculus [8])?
A: 4%

Q: And the Decrease (Mus musculus [9])?
A: 6.7%

Q: And the IC50 (Rattus norvegicus [1])?
A: < 0.1 µg/mL

Q: What does the source list for `Cc1c(C)c2c(c(C)c1O)CCC(C)(COc1ccc(CC3SC(N)=NC3=O)cc1)O2` (stereo not drawn)?
A: Decrease (Mus musculus [7]): 16.8%; Decrease (Mus musculus [8]): 7.2%; Decrease (Mus musculus [9]): 11.9%; IC50 (Rattus norvegicus [1]): < 0.1 µg/mL

Q: `Cc1cc(OCCCCCCCC(C)(C)CO)c(C)c(C)c1O` was tested. Which IC50 (Rattus norvegicus [1]) did it give?
A: < 0.1 µg/mL

Q: Which results are given for `Cc1c(C)c2c(c(C)c1O)CCC(C)(COc1ccc(CC(Cl)C(=O)O)cc1)O2` (stereo not drawn)?
A: Decrease (Mus musculus [7]): 33.9%; Decrease (Mus musculus [8]): 14.9%; Decrease (Mus musculus [9]): 46.3%; IC50 (Rattus norvegicus [1]): 0.1 µg/mL (≈ 0.239 µM)

Q: Which results are given for `Cc1cc(OCCCC(C)(C)C(=O)O)c(C)c(C)c1O`?
A: IC50 (Rattus norvegicus [1]): > 1 µg/mL; Relative peroxidation (Rattus norvegicus [3]): 0.71

Q: `Cc1c(C)c2c(c(C)c1O)CCC(COc1ccc(CC3SC(=O)NC3=O)cc1)O2` (stereo not drawn) was tested. Which IC50 (Rattus norvegicus [1]) did it give?
A: < 0.1 µg/mL

Q: Which results are given for `Cc1c(C)c2c(c(C)c1O)CCC(COc1ccc(CC3SC(=O)NC3=O)cc1)(CC(C)C)O2` (stereo not drawn)?
A: Decrease (Mus musculus [7]): 11.9%; Decrease (Mus musculus [8]): 12.1%; Decrease (Mus musculus [9]): 1.5%; IC50 (Rattus norvegicus [1]): 0.1 µg/mL (≈ 0.207 µM)

Q: How did the IC50 (Rattus norvegicus [1]) turn out when `Cc1c(C)c2c(c(C)c1OC(=O)c1ccccc1)CCC(C)(COc1ccc(CC3SC(=O)NC3=O)cc1)O2` (stereo not drawn) was run?
A: 0.1 µg/mL (≈ 0.183 µM)

Q: For `Cc1c(C)c2c(c(C)c1O)SCO2`, which IC50 (Rattus norvegicus [1]) is on record?
A: < 0.1 µg/mL

Q: `Cc1c(C)c2c(c(C)c1O)SC(C)O2` (stereo not drawn) was tested. Which IC50 (Rattus norvegicus [1]) did it give?
A: < 0.1 µg/mL

Q: For `CCCC1Oc2c(C)c(C)c(O)c(C)c2S1` (stereo not drawn), which IC50 (Rattus norvegicus [1]) is on record?
A: < 0.1 µg/mL

Q: How did the IC50 (Rattus norvegicus [1]) turn out when `CC(=O)Oc1cc2c(cc1C)OC(C)(COc1ccc(CC3SC(N)=NC3=O)cc1)CC2` (stereo not drawn) was run?
A: 0.3 µg/mL (≈ 0.66 µM)
